Test results from ChEMBL document CHEMBL3758103, “Anti-herpetic and anti-dengue activity of abietane ferruginol analogues synthesized from (+)-dehydroabietylamine” (Eur J Med Chem, 2016).
Active and inactive are the calls of the source. The calls are words filed in the database; no cut-off is given here.

Experiments:
Candida parapsilosis = experiment: Antifungal activity against Candida parapsilosis ATCC 22019 assessed as microbial growth inhibition after 24 hrs by microdilution assay; assay type: functional, organism-based
In short: (§1)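 Yeast microdilution by the AFST-EUCAST method at an inoculum of 1–5 × 10^5 CFU/mL, final compound concentrations 50–3.125 μg/mL, in duplicate. MIC is the lowest concentration giving 90% growth reduction after 24 h at 35 °C. Untreated inoculum served as negative control. Values are the geometric mean of duplicate tests in three assays.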

Candida tropicalis = experiment: Antifungal activity against Candida tropicalis ATCC 200956 assessed as microbial growth inhibition after 24 hrs by microdilution assay; assay type: functional, organism-based; in short: as §1
Aspergillus flavus = experiment: Antifungal activity against Aspergillus flavus ATCC 204304 assessed as microbial growth inhibition by microdilution assay; assay type: functional, organism-based
In short: (§2)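 Broth microdilution under CLSI M38-A with modifications, in duplicate, at final compound concentrations of 50–3.125 μg/mL. […] Values are the geometric mean of duplicate tests in three assays. Assay DMSO was 0.05%.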

HeLa [1] = experiment: Cytotoxicity against human HeLa cells assessed as cell growth inhibition after 48 hrs by MTT assay; assay type: functional, cell-based
In short: (§3)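 MTT assay. Vero and HeLa cells plated at 2.0 × 10^4/well and preincubated 24 h; Jurkat and U937 plated at 3.0 × 10^4/well. Compounds were applied 48 h at 37 °C, 5% CO2, with 0.05% DMSO. Absorbance read at 570 nm and IC50 taken by linear regression. Values are the geometric mean of two experiments in quadruplicate.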

Jurkat [2] = experiment: Cytotoxicity against human Jurkat cells assessed as cell growth inhibition after 48 hrs by MTT assay; assay type: functional, cell-based; in short: as §3
Aspergillus fumigatus = experiment: Antifungal activity against Aspergillus fumigatus ATCC 204305 assessed as microbial growth inhibition by microdilution assay; assay type: functional, organism-based; in short: as §2
Fusarium oxysporum = experiment: Antifungal activity against Fusarium oxysporum ATCC 48112 assessed as microbial growth inhibition after 48 hrs by microdilution assay; assay type: functional, organism-based; in short: as §2
Candida albicans = experiment: Antifungal activity against Candida albicans […] assessed as microbial growth inhibition after 24 hrs by microdilution assay; assay type: functional, organism-based; in short: as §1
Aspergillus terreus = experiment: Antifungal activity against Aspergillus terreus CDC 317 assessed as microbial growth inhibition by microdilution assay; assay type: functional, organism-based; in short: as §2
[3] = Cytotoxicity against human U937 cells assessed as cell growth inhibition after 48 hrs by MTT assay; assay type: functional, cell-based; settings: U-937, 48 h; in short: as §3
Vero [4] = experiment: Cytotoxicity against African green monkey Vero cells assessed as cell growth inhibition after 48 hrs by MTT assay; assay type: cell-based; settings: Chlorocebus sabaeus; in short: as §3
Jurkat [5] = experiment: Selectivity index, ratio of IC50 for African green monkey Vero cells to IC50 for human Jurkat cells; assay type: functional
In short: (§4)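 SI calculated as Vero IC50 divided by HeLa, Jurkat or U937 IC50, all from the 48 h MTT assay.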

Human alphaherpesvirus 2 [6] = experiment: Antiviral activity against HHV-2 VR-734-G infected in African green monkey Vero cells assessed as maximal non toxic concentration causing reduction of viral titer after 72 hrs by crystal violet staining assay; assay type: functional
In short: (§5)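 End-point titration on Vero monolayers (2.0 × 10^4 cells/well, ≥80% confluent) with 10 TCID50 virus. Virus–compound mixtures (6.25–50 μg/mL) in DMEM/2% FBS with CMC (1% for HHV-1, 0.5% for HHV-2) were held 15 min at room temperature. Incubation was 48 h (HHV-1) or 72 h (HHV-2) at 37 °C, then formaldehyde/crystal violet staining and plaque counting. Read-out is the viral titer reduction factor. Two experiments in quadruplicate.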

Human alphaherpesvirus 2 [7] = experiment: Antiviral activity against HHV-2 VR-734-G infected in African green monkey Vero cells assessed as reduction in plaque formation administered post viral infection after 72 hrs by crystal violet staining technique; assay type: functional, organism-based; settings: Human alphaherpesvirus 2, VR-734-G
In short: (§6)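 Plaque reduction on Vero monolayers (2.5 × 10^4 cells/well) infected with 100 PFU/well. Pre-infection arm: virus–compound mixture added for 1 h at 37 °C, PBS wash, then CMC overlay. Post-infection arm: virus adsorbed 1 h, washed, then compound given in CMC. CMC was 1% for HHV-1, 0.75% for HHV-2 and 2% for DENV-2. Plates ran 72 h (HHV) or 8 days (DENV-2) before crystal violet staining. EC50 came from linear regression over ≥4 dilutions in quadruplicate.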

Human alphaherpesvirus 2 [8] = experiment: Antiviral activity against HHV-2 VR-734-G infected in African green monkey Vero cells assessed as reduction of viral titer at maximal non-toxic concentration after 72 hrs by crystal violet staining assay relative to control; assay type: functional; in short: as §5
Vero [9] = experiment: Cytotoxicity against African green monkey Vero cells assessed as inhibition of cell proliferation after 72 hrs; assay type: cell-based; settings: Chlorocebus sabaeus
Human alphaherpesvirus 1 [10] = experiment: Antiviral activity against HHV1 CDC Atlanta infected in African green monkey Vero cells assessed as reduction of viral titer at maximal non-toxic concentration after 48 hrs by crystal violet staining assay relative to control; assay type: functional; in short: as §5
Human alphaherpesvirus 1 [11] = experiment: Antiviral activity against HHV-1 CDC Atlanta infected in African green monkey Vero cells assessed as reduction in plaque formation administered post viral infection after 72 hrs by crystal violet staining technique; assay type: functional, organism-based; settings: Human alphaherpesvirus 1, CDC Atlanta, Vero, 72 h; read-out: EC50; in short: as §6
HeLa [12] = experiment: Selectivity index, ratio of IC50 for African green monkey Vero cells to IC50 for human HeLa cells; assay type: functional; in short: as §4
Vero [13] = experiment: Selectivity index, ratio of IC50 for African green monkey Vero cells to IC50 for human U937 cells; assay type: functional; in short: as §4

CC(=O)Oc1cc2c(cc1C(C)C)CC[C@H]1[C@](C)(CN3C(=O)c4ccccc4C3=O)CCC[C@]21C
Activity (Candida parapsilosis): inactive | Activity (Candida tropicalis): inactive | Activity (Aspergillus flavus): inactive | IC50 (HeLa [1]): > 50 µM | IC50 (Jurkat [2]): > 50 µM | Activity (Aspergillus fumigatus): inactive | Activity (Fusarium oxysporum): inactive | Activity (Candida albicans): inactive | Activity (Aspergillus terreus): inactive | IC50 [3]: > 50 µM

CC(=O)O[C@H]1C(=O)[C@@]2(C)[C@H]([C@H](OC(=O)c3ccccc3)[C@]3(O)C[C@H](OC(=O)[C@H](O)[C@@H](NC(=O)c4ccccc4)c4ccccc4)C(C)=C1C3(C)C)[C@]1(OC(C)=O)CO[C@@H]1C[C@@H]2O [PACLITAXEL]
IC50 (HeLa [1]): 0.099 µM | IC50 (Jurkat [2]): 0.0005 µM | IC50 (Vero [4]): 0.65 µM

CC(=O)Oc1cc2c(cc1C(C)C)CC[C@H]1[C@](C)(CN3C(=O)c4c(Cl)c(Cl)c(Cl)c(Cl)c4C3=O)CCC[C@]21C
Activity (Candida parapsilosis): inactive | Activity (Candida tropicalis): inactive | Activity (Aspergillus flavus): inactive | IC50 (HeLa [1]): > 40 µM | IC50 (Jurkat [2]): > 40 µM | Activity (Aspergillus fumigatus): inactive | Activity (Fusarium oxysporum): inactive | Activity (Candida albicans): inactive | Activity (Aspergillus terreus): inactive | IC50 [3]: > 40 µM

CC(C)c1cc2c(cc1O)[C@@]1(C)CCC[C@@](C)(CN)[C@@H]1CC2
Activity (Candida parapsilosis): inactive | Activity (Candida tropicalis): inactive | Activity (Aspergillus flavus): inactive | IC50 (HeLa [1]): > 80 µM | IC50 (Jurkat [2]): 49.4 µM | Activity (Aspergillus fumigatus): inactive | IC50 (Vero [4]): 39.8 µM | Activity (Fusarium oxysporum): inactive | Activity (Candida albicans): inactive | Ratio IC50 (Jurkat [5]): 0.8 | Activity (Aspergillus terreus): inactive | IC50 [3]: > 80 µM

Nc1nc2c(ncn2COCCO)c(=O)[nH]1 [ACYCLOVIR]
MNTD (Human alphaherpesvirus 2 [6]): 6.7 µM | EC50 (Human alphaherpesvirus 2 [7]): 0.27 µM | fold change (FC) (Human alphaherpesvirus 2 [8]): 1000 | IC50 (Vero [9]): > 1700 µM | fold change (FC) (Human alphaherpesvirus 1 [10]): 10000 | EC50 (Human alphaherpesvirus 1 [11]): 2.2 µM

COc1cccc2c1C(=O)c1c(O)c3c(c(O)c1C2=O)C[C@@](O)(C(=O)CO)C[C@@H]3O[C@H]1C[C@H](N)[C@H](O)[C@H](C)O1 [DOXORUBICIN]
IC50 (HeLa [1]): 0.834 µM | IC50 (Jurkat [2]): 0.012 µM | IC50 (Vero [4]): 1.93 µM | IC50 [3]: 0.077 µM

CC(=O)Oc1cc2c(cc1C(C)C)C(=O)C[C@H]1[C@](C)(CN3C(=O)c4c(Cl)c(Cl)c(Cl)c(Cl)c4C3=O)CCC[C@]21C
Activity (Candida parapsilosis): inactive | Activity (Candida tropicalis): inactive | Activity (Aspergillus flavus): inactive | Ratio IC50 (HeLa [12]): >43.8 | IC50 (HeLa [1]): 7.3 µM | IC50 (Jurkat [2]): 12.3 µM | Activity (Aspergillus fumigatus): inactive | IC50 (Vero [4]): > 320 µM | Ratio IC50 (Vero [13]): >38.5 | Activity (Fusarium oxysporum): inactive | Activity (Candida albicans): inactive | Ratio IC50 (Jurkat [5]): >26 | Activity (Aspergillus terreus): inactive | IC50 [3]: 8.3 µM

CC(=O)Oc1cc2c(cc1C(C)C)/C(=N\S(=O)(=O)c1ccc(C)cc1)C[C@H]1[C@](C)(CN3C(=O)c4c(Cl)c(Cl)c(Cl)c(Cl)c4C3=O)CCC[C@]21C
Activity (Candida parapsilosis): inactive | Activity (Candida tropicalis): inactive | Activity (Aspergillus flavus): inactive | IC50 (HeLa [1]): > 30 µM | IC50 (Jurkat [2]): > 30 µM | Activity (Aspergillus fumigatus): inactive | Activity (Fusarium oxysporum): inactive | Activity (Candida albicans): inactive | Activity (Aspergillus terreus): inactive | IC50 [3]: > 30 µM

CC(C)c1cc2c(cc1O)[C@@]1(C)CCC[C@@](C)(CN3C(=O)c4c(Cl)c(Cl)c(Cl)c(Cl)c4C3=O)[C@@H]1CC2
Activity (Candida parapsilosis): inactive | Activity (Candida tropicalis): inactive | Activity (Aspergillus flavus): inactive | Ratio IC50 (HeLa [12]): 9.2 | IC50 (HeLa [1]): 29 µM | IC50 (Jurkat [2]): 21.9 µM | Activity (Aspergillus fumigatus): inactive | IC50 (Vero [4]): 267 µM | Activity (Fusarium oxysporum): inactive | Activity (Candida albicans): inactive | Ratio IC50 (Jurkat [5]): 12.2 | Activity (Aspergillus terreus): inactive | IC50 [3]: > 40 µM

Cc1ccc(S(=O)(=O)NC[C@]2(C)CCC[C@]3(C)c4cc(O)c(C(C)C)cc4CC[C@@H]23)cc1
Activity (Candida parapsilosis): inactive | Activity (Candida tropicalis): inactive | Activity (Aspergillus flavus): inactive | IC50 (HeLa [1]): > 50 µM | IC50 (Jurkat [2]): 30.9 µM | Activity (Aspergillus fumigatus): inactive | IC50 (Vero [4]): 82.5 µM | Ratio IC50 (Vero [13]): 2.3 | Activity (Fusarium oxysporum): inactive | Activity (Candida albicans): inactive | Ratio IC50 (Jurkat [5]): 2.7 | Activity (Aspergillus terreus): inactive | IC50 [3]: 36 µM

CC(C)c1cc2c(cc1O)[C@@]1(C)CCCC(C)(C)[C@@H]1CC2 [FERRUGINOL]
Activity (Candida parapsilosis): inactive | Activity (Candida tropicalis): inactive | Activity (Aspergillus flavus): inactive | Ratio IC50 (HeLa [12]): 1.4 | IC50 (HeLa [1]): 64.9 µM | IC50 (Jurkat [2]): 48.2 µM | Activity (Aspergillus fumigatus): inactive | IC50 (Vero [4]): 90.4 µM | Ratio IC50 (Vero [13]): 4.2 | Activity (Fusarium oxysporum): inactive | Activity (Candida albicans): inactive | Ratio IC50 (Jurkat [5]): 1.9 | Activity (Aspergillus terreus): inactive | IC50 [3]: 21.3 µM
